Test results taken from ChEMBL document CHEMBL2157878, “In vitro cellular uptake and dimerization of signal transducer and activator of transcription-3 (STAT3) identify the photosensitizing and imaging-potential of isomeric photosensitizers derived from chlorophyll-a and bacteriochlorophyll-a” (J Med Chem, 2011).
Calls of active or inactive are those of the source. No cut-off for these calls is given here.

What was measured:
[1] = Photostability of the compound in 17% bovine calf serum assessed as rate of photobleaching at 6.5 uM after 20 to 22 mins in presence of light (75 mW/cm'2); type: ADME; conditions: cattle, read-out: Drug degradation
Outline: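 Equimolar (6.5 μM) photosensitizer solutions in 17% bovine calf serum were irradiated at 75 mW/cm². Absorption spectra were recorded at successive time points, and the normalized long-wavelength absorbance was plotted against time to follow photobleaching.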

[2] = Drug uptake in human BCC1 cells assessed as deposition in mitochondria at 200 nM after 30 mins by phase contrast microscopy; type: ADME; conditions: bcc1, 0.5 h, 0.2 µM
Outline: (§1)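 BCC1 cells in subconfluent culture, washed and incubated 30 min in serum-free DMEM with 200 nM PS. Washed free of PS and imaged at 640X under phase contrast and HPPH fluorescence (Ex 410/40, Em 675/750 nm). Cell PS also quantified by solubilising cells and reading fluorescence (Ex 415, Em 667 nm).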

[3] = Drug uptake in human BCC1 cells assessed as deposition in mitochondria at 200 nM after 30 mins by HPPH fluorescence spectrophotometry; type: ADME; conditions: bcc1, 0.5 h, 0.2 µM; outline: as §1
[4] = Drug uptake in human BCC1 cells at 200 nM incubated for 30 mins measured after 4 to 24 hrs by fluorescent microscopy; type: ADME, cell-based; conditions: bcc1, 0.5 h, 0.2 µM
BCC1 [5] = experiment: Reduction in EGFR levels in human BCC1 cells after 9 mins by Western blotting in presence of 665 nm laser light; type: functional, cell-based
Outline: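 BCC1 cells were incubated 2 h in serum-free DMEM with 2-fold serially diluted photosensitizer, washed, and illuminated with 665 nm light for 9 min (3 J/cm²). They were extracted immediately in RIPA buffer. Extracts (20 μg protein) were run on 6–10% SDS gels and immunoblotted for STAT3, EGFR, p38 and P-p38 with ECL detection. STAT3 crosslinking was scored as percent conversion of monomer into dimer form I.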

[6] = biological target: MAP kinase p38 (Homo sapiens) (UniProt O15264+Q15759+Q16539+P53778); experiment: Activation of p38 MAPK in human BCC1 cells assessed as dimerization of STAT3 after 9 mins by Western blotting in presence of 665 nm laser light; type: cell-based
Outline: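 Subconfluent BCC1 cells, 2 h in serum-free DMEM with 2-fold serially diluted PS, then 665 nm dye-laser light for 9 min at 37°C (3 J/cm²) in serum-free medium. Cells extracted immediately and lysed in RIPA. 20 μg protein run on 6–10% SDS gels and immunoblotted for STAT3, p38/P-p38 and EGFR with ECL detection. Crosslinking given as % monomeric STAT3 converted to dimer form I.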

BCC1 [7] = experiment: Induction of apoptosis in human BCC1 cells assessed as survival after 24 hrs by trypan blue assay; type: functional, cell-based
Outline: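 BCC1 cells were loaded for 2 h in serum-free DMEM with 2-fold serial dilutions of photosensitizer. After washing, they were illuminated in serum-free medium at 37° with 665 nm dye-laser light for 9 min (3 J/cm²). Cells were then cultured 24 h in DMEM/10% FCS and trypsinized. Trypan blue-excluding cells were counted by hemocytometer and expressed relative to untreated controls.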

Colon 26 [8] = experiment: Photosensitizing activity in mouse Colon 26 assessed as cell viability at 0.0625 uM after 24 hrs followed by illumination with 665 nm laser light and 48 hrs incubation in dark by MTT assay in presence of serum; type: functional, cell-based
Outline: (§2)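 Colon26 cells, 3×10³/well in RPMI/10% FCS, were incubated 24 h in the dark with photosensitizer at 0.3 μM or 0.0625 μM. Medium was replaced with drug-free complete medium before illumination at 0–4 J/cm², 3.2 mW/cm², at each compound's peak wavelength (660, 665 or 674 nm). After 48 h in the dark, MTT was added for the last 4 h and absorbance read at 570 nm. Four replicate wells per condition, three independent experiments.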

Colon 26 [9] = experiment: Drug uptake in mouse Colon 26 cells at 400 nM after 24 hrs by flow cytometry; type: ADME, cell-based; conditions: colon 26, 24 h, 0.4 µM
Outline: (§3)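 Colon26 cells seeded at 0.33×10⁶ per well and grown overnight, then given 100–800 nM PS in triplicate at 37°C, with no-PS wells for autofluorescence. Harvested by trypsin, spun cold, and run on flow cytometry (Ex 633 nm, Em 730±45 nm, 10,000 events). Value is mean fluorescence of triplicates minus autofluorescence.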

Colon 26 [10] = experiment: Drug uptake in mouse Colon 26 cells at 800 nM after 24 hrs by flow cytometry; type: ADME, cell-based; conditions: colon 26, 24 h, 0.8 µM; outline: as §3
Colon 26 [11] = experiment: Antitumor activity against mouse Colon 26 cells xenografted in parenterally dosed BALB/c mouse assessed as tumor cure at 1 umol/kg after 24 hrs followed by illumination with 128 J/cm'2, 14 mW/cm'2 laser light measured after 60 days; type: functional
Outline: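 Subcutaneous Colon26 tumours in BALB/c mice (10/group), dosed at 4–5 mm diameter with 1 μmol/kg PS. At 24 h, unanaesthetised restrained mice received laser light to the tumour (665, 660 or 674 nm by compound; 128 J/cm², 14 mW/cm²). Tumours measured daily (V = L·W²/2). Cure means no palpable tumour by day 60–90. Euthanasia at 400 mm³.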

Mus musculus [12] = experiment: Drug uptake in BALB/c mouse xenografted with mouse Colon 26 cells at 1 umol/kg, iv after 24 hrs by fluorescence imaging; type: ADME, organism-based; conditions: in vivo
Outline: (§4)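 BALB/c mice (3/group) with Colon26 tumours (1×10⁶ cells s.c., right axilla, grown to 4–5 mm) were shaved and given 1.0 μmol/kg PS i.v. Whole-body fluorescence imaged under ketamine/xylazine at 24, 48 and 72 h: 540/40 nm illumination, long-pass emission filter, spectral unmixing of autofluorescence. Read-out is mean intensity of a 20 mm tumour ROI (AU), mean ± SD of 3 mice.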

Mus musculus [13] = experiment: Drug uptake in BALB/c mouse xenografted with mouse Colon 26 cells at 1 umol/kg, iv after 48 hrs by fluorescence imaging; type: ADME, organism-based; conditions: in vivo; outline: as §4
Mus musculus [14] = experiment: Drug uptake in BALB/c mouse xenografted with mouse Colon 26 cells at 1 umol/kg, iv after 72 hrs by fluorescence imaging; type: ADME, organism-based; conditions: in vivo; outline: as §4
[15] = Drug uptake in BALB/c mouse tumor xenografted with mouse Colon 26 cells at 1 umol/kg, iv after 24 hrs by fluorescence imaging; type: ADME, organism-based, Neoplasm; conditions: in vivo; outline: as §4
Zone of skin = experiment: Drug uptake in skin of BALB/c mouse xenografted with mouse Colon 26 cells measured after removal of tumor at 1 umol/kg, iv after 24 hrs by fluorescence imaging; type: ADME, organism-based; conditions: in vivo
Outline: (§5)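 BALB/c mice carried subcutaneous Colon26 tumors (1×10⁶ cells, right posterior axilla) grown to 4–5 mm and were given 1 μmol/kg i.v. At 24 h the tumor was surgically removed and imaged, and the skin flap was imaged separately. Excitation was 540/40 nm with long-pass emission, followed by spectral unmixing of autofluorescence.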

[16] = Drug uptake in tumor of BALB/c mouse xenografted with mouse Colon 26 cells at 1 umol/kg, iv after 24 hrs by fluorescence imaging; type: ADME, organism-based, Neoplasm; conditions: in vivo; outline: as §5
BCC1 [17] = experiment: Increase in STAT3 cross linking level in human BCC1 cells assessed as dimerization of STAT3 after 9 mins by Western blotting in presence of 665 nm light
[18] = test system: BCC1 cells (Homo sapiens); experiment: Ratio of drug uptake in human BCC1 cells in serum free medium to drug uptake in human BCC1 cells in medium containing 10% fetal calf serum by fluorescent microscopy
Muscle tissue = experiment: Drug uptake in BALB/c mouse muscle xenografted with mouse Colon 26 cells at 150 uCi administered parenterally after 2 hrs by PET analysis; type: ADME, tissue-based; conditions: in vivo
Heart = experiment: Drug uptake in BALB/c mouse heart xenografted with mouse Colon 26 cells at 150 uCi administered parenterally after 2 hrs by PET analysis; type: ADME, tissue-based; conditions: in vivo, other
[19] = Drug uptake in BALB/c mouse tumor xenografted with mouse Colon 26 cells at 150 uCi administered parenterally after 2 hrs by PET analysis; type: ADME, Neoplasm; conditions: in vivo, other
[20] = Drug uptake in human BCC1 cells assessed as deposition in mitochondria at 0.2 uM after 30 mins by HPPH fluorescence spectrophotometry; type: ADME; conditions: bcc1, 0.5 h; outline: as §1
[21] = Drug uptake in human BCC1 cells assessed as deposition in mitochondria at 0.2 uM after for 30 mins by phase contrast microscopy; type: ADME; conditions: bcc1, 0.5 h; outline: as §1
[22] = Drug uptake in human BCC1 cells assessed as subcellular localization at 0.2 uM after 4 hrs by HPPH fluorescence spectrophotometry; type: ADME, cell-based; conditions: bcc1, 4 h
Outline: (§6)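 BCC1 cells incubated 30 min in serum-free DMEM with 3.2 μM or 0.2 μM PS, washed, and imaged at 640X under phase contrast or HPPH fluorescence. Cultures then kept a further 4 h in PS- and serum-free DMEM and imaged again under the same conditions to follow subcellular redistribution.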

[23] = Drug uptake in human BCC1 cells assessed as subcellular localization at 0.2 uM after 4 hrs by phase contrast microscopy; type: ADME, cell-based; conditions: bcc1, 4 h; outline: as §6
Colon 26 [24] = experiment: Photosensitizing activity in mouse Colon 26 assessed as cell viability at 0.3 uM after 24 hrs followed by illumination with 665 nm laser light and 48 hrs incubation in dark by MTT assay; type: functional, cell-based; outline: as §2
Liver = experiment: Drug uptake in parenterally dosed BALB/c mouse liver xenografted with mouse Colon 26 cells after 72 hrs by PET analysis; type: ADME, organism-based; conditions: in vivo
Outline: (§7)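 Tumor-bearing BALB/c mice (Colon26, subcutaneous) received ¹²⁴I-labeled photosensitizer via the tail vein at 15–50 μCi. Three mice per time point were sacrificed at 24, 48 and 72 h. Organs were removed, weighed and counted in a γ-well counter. Uptake was expressed as %ID/g tissue.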

Spleen = experiment: Drug uptake in parenterally dosed BALB/c mouse spleen xenografted with mouse Colon 26 cells after 72 hrs by PET analysis; type: ADME, organism-based; conditions: in vivo; outline: as §7
Intestine = experiment: Drug uptake in parenterally dosed BALB/c mouse intestine xenografted with mouse Colon 26 cells after 72 hrs by PET analysis; type: ADME, organism-based; conditions: in vivo, other; outline: as §7
[25] = Drug uptake in human BCC1 cells assessed as deposition in mitochondria at 3.2 uM after 30 mins by HPPH fluorescence spectrophotometry; type: ADME; conditions: bcc1, 0.5 h; outline: as §6
[26] = Drug uptake in human BCC1 cells assessed as deposition in mitochondria at 3.2 uM after 30 mins by phase contrast microscopy; type: ADME; conditions: bcc1, 0.5 h; outline: as §6
[27] = Drug uptake in human BCC1 cells assessed as subcellular localization at 3.2 uM after 4 hrs by HPPH fluorescence spectrophotometry; type: ADME, cell-based; conditions: bcc1, 4 h; outline: as §6
[28] = Drug uptake in human BCC1 cells assessed as subcellular localization at 3.2 uM after 4 hrs by phase contrast microscopy; type: ADME, cell-based; conditions: bcc1, 4 h; outline: as §6
[29] = Drug uptake in human BCC1 cells at 200 nM after 30 mins by fluorescent microscopy; conditions: bcc1, 30 min, 0.2 µM

Row | SMILES | degraded at 6.5 µM [1] | Drug uptake [2] | Drug uptake [3] | Drug uptake [4] | Activity (BCC1 [5]) | Activity [6] | Activity (BCC1 [7]) | Activity (Colon 26 [8]) | Drug uptake (Colon 26 [9]) | Drug uptake (Colon 26 [10]) | Activity (Colon 26 [11]) | Drug uptake (Mus musculus [12]) | Drug uptake (Mus musculus [13]) | Drug uptake (Mus musculus [14]) | Drug uptake [15] | Drug uptake (Zone of skin) | Drug uptake [16] | Activity (BCC1 [17]) | Ratio [18] | also measured
1 | CC[C@H]1c2cc3[nH]c4c(c5nc(cc6[nH]c(cc(n2)[C@@H]1C)c(C(C)OCc1cccc(I)c1)c6C)C(C)=C5CCC(=O)O)CC(=O)c4c3C (stereo partly specified) | 50% | Active | Active | Active | Active | Active | Dose-dependent effect | Active | Active | Active | 60% | Active | Active | Active | Active | Not Active | Active | Active | 4 | 
2 | OC[C@H]1O[C@@H](O)[C@H]([18F])[C@@H](O)[C@@H]1O [FLUDEOXYGLUCOSE-F18] |  |  |  |  |  |  |  |  |  |  |  |  |  |  |  |  |  |  |  | Drug uptake (Muscle tissue): Active; Drug uptake (Heart): Active; Drug uptake [19]: Active
3 | CCC1=C(C)c2cc3[nH]c(cc4nc(c5c6[nH]c(cc1n2)c(C)c6C(=O)C5)C(CCC(=O)O)[C@@H]4C)c(C)c3C(C)OCc1cccc(I)c1 (stereo partly specified) | 50% | Active | Active | Active | Active | Active | Dose-dependent effect | Active | Active | Active |  | Active | Active | Active | Active | Not Active | Active | Active | 4 | Drug uptake [20]: Active; Drug uptake [21]: Active; Drug uptake [22]: Active; Drug uptake [23]: Active; Activity (Colon 26 [24]): Active; Drug uptake (Liver): Active; Drug uptake (Spleen): Active; Drug uptake (Intestine): Active
4 | CCC1=C(C)c2cc3[nH]c(cc4nc(c5c6[nH]c(cc1n2)c(C)c6C(=O)C5)C(CCC(=O)OC)[C@@H]4C)c(C)c3C(C)OCc1cccc(I)c1 (stereo partly specified) |  | Active | Active |  | Active | Active | Dose-dependent effect |  |  |  | 20% |  |  |  |  |  |  | Active | 5 | Drug uptake [25]: Active; Drug uptake [26]: Active; Drug uptake [27]: Active; Drug uptake [28]: Active; Drug uptake [29]: Active
